Experimental findings from ChEMBL document CHEMBL3045066, “Synthesis, structure-activity relationships (SAR) and in silico studies of coumarin derivatives with antifungal activity” (2013) are described below.

What all share (assay type): functional
The subject of assay [1] is Aspergillus fumigatus. In words: Antifungal activity against Aspergillus fumigatus IPP 210 after 72 hr by broth microdilution method. The settings on record: IPP 210, 72 h. The essentials: (§1)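 Molds were grown 7 days on SDA at 25–28 °C, and conidia were harvested in sterile 0.85% NaCl. Conidia were counted by hemocytometer and adjusted to about 5 × 10^6 conidia/mL. Microdilution used Sabouraud broth in 96-well plates with compound at 2048 to 8 μg/mL and about 2.5 × 10^5 conidia/mL per well. Plates were incubated at 25–28 °C for 72 h, with readings confirmed at 7 days. Amphotericin B was the reference.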
(In broth dilution the organism is exposed to a series of concentrations in liquid medium.)

In assay [2] the test system is Aspergillus flavus. In words: Antifungal activity against Aspergillus flavus ATCC 16013 after 72 hr by broth microdilution method. The settings on record: ATCC 16013, 72 h. The method, boiled down:
as §1

Assay [3] has as its system Aspergillus fumigatus. In words: Antifungal activity against Aspergillus fumigatus ATCC 16913 after 72 hr by broth microdilution method. The settings on record: for MIC: Aspergillus fumigatus, ATCC 16913, 72 h. The essentials: as §1
Assay [4] relates to Aspergillus flavus. In words: Antifungal activity against Aspergillus flavus LM 26 after 72 hr by broth microdilution method. The settings on record: LM 26, 72 h. The method, boiled down:
as §1

Assay [5] deals with Aspergillus flavus. In words: Antifungal activity against Aspergillus flavus LM 247 after 72 hr by broth microdilution method. The settings on record: LM 247, 72 h. The essentials: as §1
The test system of assay [6] is Aspergillus flavus. In words: Antifungal activity against Aspergillus flavus LM 210 after 72 hr by broth microdilution method. The settings on record: LM 210, 72 h. The method, boiled down:
as §1

Assay [7] relates to Aspergillus fumigatus. In words: Antifungal activity against Aspergillus fumigatus ATCC 46913 after 72 hr by broth microdilution method. The settings on record: ATCC 46913, 72 h. The method, boiled down: as §1
Assay [8] relates to Aspergillus fumigatus. In words: Antifungal activity against Aspergillus fumigatus ATCC 40640 after 72 hr by broth microdilution method. The settings on record: ATCC 40640, 72 h. The essentials: as §1

In brackets after ≈: the same amount, converted by molar mass.

The MIC is the least concentration at which growth counts as inhibited. High values mean a less susceptible organism, low ones a more susceptible organism. Turning to `O=c1oc2ccccc2cc1O` [3-HYDROXYCOUMARIN], the MIC against Aspergillus fumigatus [1] amounted to 64 µg/mL (≈ 0.395 mM); in the assay on Aspergillus flavus [2], 128 µg/mL (≈ 0.789 mM); in the assay with Aspergillus fumigatus [3], 64 µg/mL (≈ 0.395 mM); against Aspergillus flavus [4], 128 µg/mL (≈ 0.789 mM); against Aspergillus flavus [5], 128 µg/mL (≈ 0.789 mM); against Aspergillus flavus [6] it was 128 µg/mL (≈ 0.789 mM). In addition, the MIC against Aspergillus fumigatus [7] and in the assay on Aspergillus fumigatus [8] was 64 µg/mL (≈ 0.395 mM) in each case. In addition, the “log(1/MIC)” value with Aspergillus fumigatus [3] stood at 3.4.
Regarding `O=c1cc(O)c2ccccc2o1` [4-HYDROXYCOUMARINS], the MIC in the assay on Aspergillus fumigatus [1], in the assay with Aspergillus flavus [2], against Aspergillus fumigatus [3], in the assay on Aspergillus flavus [4], with Aspergillus flavus [5] and against Aspergillus flavus [6] was at least 2050 µg/mL in each case. For the same molecule, the MIC in the assay on Aspergillus fumigatus [7] and with Aspergillus fumigatus [8] was at least 2050 µg/mL each time. The “log(1/MIC)” value with Aspergillus fumigatus [3] is listed as 1.89.
For the molecule `O=c1ccc2cc(O)ccc2o1` [6-HYDROXYCOUMARIN], the MIC in the assay with Aspergillus fumigatus [1], in the assay with Aspergillus flavus [2], against Aspergillus fumigatus [3], in the assay with Aspergillus flavus [4], with Aspergillus flavus [5] and against Aspergillus flavus [6] was at least 2050 µg/mL each time. Besides, the MIC in the assay on Aspergillus fumigatus [7] and in the assay with Aspergillus fumigatus [8] was at least 2050 µg/mL in each case. The “log(1/MIC)” value in the assay on Aspergillus fumigatus [3] came to 1.89.
Take `CC(=O)Oc1ccc2ccc(=O)oc2c1` [7-ACETOXYCOUMARIN]: the MIC with Aspergillus fumigatus [1] turned out to be 64 µg/mL (≈ 0.313 mM); against Aspergillus flavus [2] it was 64 µg/mL (≈ 0.313 mM); in the assay with Aspergillus fumigatus [3], 64 µg/mL (≈ 0.313 mM); with Aspergillus flavus [4] it was 64 µg/mL (≈ 0.313 mM); in the assay on Aspergillus flavus [5], 128 µg/mL (≈ 0.627 mM); in the assay on Aspergillus flavus [6], 64 µg/mL (≈ 0.313 mM). For the same molecule, the MIC in the assay on Aspergillus fumigatus [7] and in the assay with Aspergillus fumigatus [8] was 64 µg/mL (≈ 0.313 mM) throughout. Further, in the assay with Aspergillus fumigatus [3], the “log(1/MIC)” value is recorded as 3.5.
`C=CCOc1ccc2ccc(=O)oc2c1` [7-ALLYLOXYCOUMARIN]: the MIC was 64 µg/mL (≈ 0.317 mM) with Aspergillus fumigatus [1]; 64 µg/mL (≈ 0.317 mM) against Aspergillus flavus [2]; 64 µg/mL (≈ 0.317 mM) against Aspergillus fumigatus [3]; 64 µg/mL (≈ 0.317 mM) in the assay with Aspergillus flavus [4]; 256 µg/mL (≈ 1.27 mM) against Aspergillus flavus [5]; 64 µg/mL (≈ 0.317 mM) in the assay on Aspergillus flavus [6]. Further, the MIC with Aspergillus fumigatus [7] and in the assay with Aspergillus fumigatus [8] was 64 µg/mL (≈ 0.317 mM) throughout. Further, in the assay with Aspergillus fumigatus [3], the “log(1/MIC)” value turned out to be 3.49.
Consider `CC(C)=CCOc1ccc2ccc(=O)oc2c1` [7-PRENYLOXYCOUMARIN], for which the MIC against Aspergillus fumigatus [1] is 128 µg/mL (≈ 0.556 mM); in the assay with Aspergillus flavus [2], 1020 µg/mL (≈ 4.45 mM); in the assay with Aspergillus fumigatus [3], 128 µg/mL (≈ 0.556 mM); against Aspergillus flavus [4], 1020 µg/mL (≈ 4.45 mM); in the assay on Aspergillus flavus [5], 1020 µg/mL (≈ 4.45 mM); in the assay with Aspergillus flavus [6], 1020 µg/mL (≈ 4.45 mM). Besides, the MIC against Aspergillus fumigatus [7] and against Aspergillus fumigatus [8] was 128 µg/mL (≈ 0.556 mM) throughout. Moreover, in the assay with Aspergillus fumigatus [3], the “log(1/MIC)” value worked out at 3.25.
For the molecule `C[C@@H]1[C@H](O)[C@@H](C)/C=C/C=C/C=C/C=C/C=C/C=C/C=C/[C@H](O[C@@H]2O[C@H](C)[C@@H](O)[C@H](N)[C@@H]2O)C[C@@H]2O[C@](O)(C[C@@H](O)C[C@@H](O)[C@H](O)CC[C@@H](O)C[C@@H](O)CC(=O)O[C@H]1C)C[C@H](O)[C@H]2C(=O)O` [AMPHOTERICIN B], the MIC was determined as 2 µg/mL (≈ 0.00216 mM) in the assay with Aspergillus fumigatus [1]; 2 µg/mL (≈ 0.00216 mM) in the assay with Aspergillus flavus [2]; 2 µg/mL (≈ 0.00216 mM) against Aspergillus fumigatus [3]; 512 µg/mL (≈ 0.554 mM) against Aspergillus flavus [4]; 8 µg/mL (≈ 0.00866 mM) against Aspergillus flavus [5]; 2 µg/mL (≈ 0.00216 mM) with Aspergillus flavus [6]. Further, the MIC against Aspergillus fumigatus [7] and with Aspergillus fumigatus [8] was 2 µg/mL (≈ 0.00216 mM) in each case.
In the case of `CC(C)=CCC/C(C)=C/COc1ccc2ccc(=O)oc2c1` [AURAPTENE], the MIC with Aspergillus fumigatus [1], in the assay on Aspergillus flavus [2], in the assay on Aspergillus fumigatus [3], in the assay with Aspergillus flavus [4], in the assay on Aspergillus flavus [5] and against Aspergillus flavus [6] was at least 2050 µg/mL each time. Besides, the MIC against Aspergillus fumigatus [7] and against Aspergillus fumigatus [8] was at least 2050 µg/mL each time. In addition, in the assay on Aspergillus fumigatus [3], the “log(1/MIC)” value stood at 2.16.
`O=C(O)c1cc2ccccc2oc1=O` [COUMARIN-3-CARBOXYLIC ACID]: the MIC in the assay on Aspergillus fumigatus [1] was 1020 µg/mL (≈ 5.39 mM); with Aspergillus flavus [2], 1020 µg/mL (≈ 5.39 mM); in the assay on Aspergillus fumigatus [3] it was 1020 µg/mL (≈ 5.39 mM); in the assay on Aspergillus flavus [4], 1020 µg/mL (≈ 5.39 mM); in the assay on Aspergillus flavus [5], at least 2050 µg/mL; against Aspergillus flavus [6], 1020 µg/mL (≈ 5.39 mM). Moreover, the MIC with Aspergillus fumigatus [7] and against Aspergillus fumigatus [8] was 1020 µg/mL (≈ 5.39 mM) throughout. Moreover, the “log(1/MIC)” value in the assay with Aspergillus fumigatus [3] came out at 2.26.
`O=c1ccc2ccccc2o1` [COUMARIN]: the MIC in the assay on Aspergillus fumigatus [1], with Aspergillus flavus [2], against Aspergillus fumigatus [3], with Aspergillus flavus [4], in the assay with Aspergillus flavus [5] and against Aspergillus flavus [6] was 1020 µg/mL (≈ 7.01 mM) throughout. Further, the MIC with Aspergillus fumigatus [7] and against Aspergillus fumigatus [8] was 1020 µg/mL (≈ 7.01 mM) each time. For the same molecule, in the assay on Aspergillus fumigatus [3], the “log(1/MIC)” value worked out at 2.15.
On to `O=c1oc2ccccc2c(O)c1Cc1c(O)c2ccccc2oc1=O` [DICUMAROL], for which the MIC with Aspergillus fumigatus [1], with Aspergillus flavus [2], against Aspergillus fumigatus [3], against Aspergillus flavus [4], in the assay on Aspergillus flavus [5] and with Aspergillus flavus [6] was at least 2050 µg/mL in each case. Moreover, the MIC against Aspergillus fumigatus [7] and against Aspergillus fumigatus [8] was at least 2050 µg/mL throughout. Moreover, the “log(1/MIC)” value with Aspergillus fumigatus [3] is 2.21.
As to `O=c1ccc2cc(O)c(O)cc2o1` [ESCULETIN], the MIC against Aspergillus fumigatus [1], in the assay with Aspergillus flavus [2], against Aspergillus fumigatus [3], with Aspergillus flavus [4], in the assay with Aspergillus flavus [5] and in the assay with Aspergillus flavus [6] was at least 2050 µg/mL each time. The MIC with Aspergillus fumigatus [7] and against Aspergillus fumigatus [8] was at least 2050 µg/mL throughout. Further, the “log(1/MIC)” value with Aspergillus fumigatus [3] was 1.93.
Regarding `COc1cc2ccc(=O)oc2c(O)c1O` [FRAXETIN], the MIC in the assay with Aspergillus fumigatus [1], in the assay on Aspergillus flavus [2], in the assay on Aspergillus fumigatus [3], against Aspergillus flavus [4], in the assay on Aspergillus flavus [5] and against Aspergillus flavus [6] was at least 2050 µg/mL each time. Besides, the MIC in the assay on Aspergillus fumigatus [7] and against Aspergillus fumigatus [8] was at least 2050 µg/mL each time. For the same molecule, the “log(1/MIC)” value in the assay with Aspergillus fumigatus [3] is recorded as 2.
With `COc1cc2ccc(=O)oc2cc1O` [SCOPOLETIN], the MIC in the assay with Aspergillus fumigatus [1], against Aspergillus flavus [2], with Aspergillus fumigatus [3], against Aspergillus flavus [4], against Aspergillus flavus [5] and in the assay with Aspergillus flavus [6] was at least 2050 µg/mL in each case. The MIC in the assay with Aspergillus fumigatus [7] and against Aspergillus fumigatus [8] was at least 2050 µg/mL each time. Also, in the assay on Aspergillus fumigatus [3], the “log(1/MIC)” value worked out at 1.97.
In the case of `O=c1ccc2ccc(O)cc2o1` [UMBELLIFERONE], the MIC against Aspergillus fumigatus [1], with Aspergillus flavus [2], in the assay with Aspergillus fumigatus [3], against Aspergillus flavus [4], against Aspergillus flavus [5] and against Aspergillus flavus [6] was at least 2050 µg/mL each time. For the same molecule, the MIC in the assay on Aspergillus fumigatus [7] and in the assay with Aspergillus fumigatus [8] was at least 2050 µg/mL each time. Further, in the assay with Aspergillus fumigatus [3], the “log(1/MIC)” value was 1.89.
